Bioassay records (PubChem BioAssay)
EP2 modulator: modulates human prostaglandin E2 receptor EP2 signaling; P43116; EP2-expressing cells, cAMP HTRF FRET, PGE2 co-stimulation; induction, % at 25 µM; actives 0.83% (n = 260,000); AID 940;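 active = compounds whose cAMP rise, as percent of the full-agonist control response, exceeds 60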;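 note: rat C6 glioma line stably carrying human EP2 under a CMV promoter; the protocol text gives 20 µM as final concentration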
Target sequence (P43116 whole entry, looked up): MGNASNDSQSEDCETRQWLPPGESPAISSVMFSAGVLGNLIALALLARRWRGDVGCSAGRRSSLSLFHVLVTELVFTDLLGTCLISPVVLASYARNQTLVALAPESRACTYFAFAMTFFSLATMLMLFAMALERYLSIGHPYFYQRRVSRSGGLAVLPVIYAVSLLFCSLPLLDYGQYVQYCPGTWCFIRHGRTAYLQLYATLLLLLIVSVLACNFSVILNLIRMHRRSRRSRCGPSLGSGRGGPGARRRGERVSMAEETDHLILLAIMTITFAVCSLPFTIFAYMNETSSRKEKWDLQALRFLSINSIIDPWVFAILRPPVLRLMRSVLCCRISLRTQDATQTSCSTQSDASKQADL
NPY Y1 blocker: antagonists of human neuropeptide Y receptor Y1; HEK293-CNG Y1 cells, membrane potential fluorescence; NPY at EC95, then isoproterenol; AID 1040; inhibition, % at 3.6 µM; actives 1% (n = 200,000); P25929;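 active = inhibition above the campaign mean inhibition of all tested compounds plus 3 SD, cut at about 20% in these data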
Target sequence (P25929 whole entry, looked up): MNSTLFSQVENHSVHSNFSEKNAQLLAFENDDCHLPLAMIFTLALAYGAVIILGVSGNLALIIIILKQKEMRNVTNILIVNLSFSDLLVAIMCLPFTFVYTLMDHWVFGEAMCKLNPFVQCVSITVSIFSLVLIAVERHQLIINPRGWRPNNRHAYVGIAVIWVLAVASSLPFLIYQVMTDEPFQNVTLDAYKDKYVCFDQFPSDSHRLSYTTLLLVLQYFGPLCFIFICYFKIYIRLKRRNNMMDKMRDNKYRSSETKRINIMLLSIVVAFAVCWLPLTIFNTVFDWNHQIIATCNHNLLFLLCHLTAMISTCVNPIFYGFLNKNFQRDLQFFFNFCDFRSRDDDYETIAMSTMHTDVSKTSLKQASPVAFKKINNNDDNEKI
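Material: HEK293 Y1/CNG channel cell line; also added: NPY (25 nM), isoproterenol (1 µM), Ro 20-1724 (25 µM); doses: one concentration, 3.6 µM, in 0.4% DMSO; schedule: compound incubation 1 h at room temperature, readout 45 min post-stimulation; technique: membrane potential fluorescence; measure: fluorescence ratio normalized to % inhibition between controls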
NPY-Y2 antag: NPY-Y2 (human) receptor antagonism | P49146 | NPY-Y2 expressing cells, antagonist mode | inhibition, % at 2.7 µM | actives 0.99% (n = 140,000) | AID 793; in the data active = inhibition above about 17%
NPY2 pot ag: potentiates or activates human NPY-Y2 receptor | actives 0.45% (n = 220,000) | activation, % at 3.6 µM | P49146 | cells expressing NPY-Y2, potentiator/agonist read-out | AID 1359; in the data active = activation above about 27%;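 note: cells stimulated with NPY near EC25 plus isoproterenol at EC100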
EP2 antag: inhibitors of human EP2 prostaglandin E2 receptor | C6 glioma cells expressing human EP2, cAMP TR-FRET; cells stimulated with saturating PGE2 | inhibition, % at 25 µM | actives 0.52% (n = 260,000);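 active = percent inhibition above 40 after rounding to a whole number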;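 note: rat C6 glioma host cells with rolipram phosphodiesterase inhibitor present; the protocol text gives 20 µM as final concentration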
NPY1 pot ag: potentiates or activates human NPY-Y1 receptor. P25929. NPY-Y1 expressing cells, potentiator/agonist activation. activation, % at 3.6 µM. actives 0.37% (n = 220,000). AID 1304; in the data active = activation above about 33%, passing the limit was not always enough;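 note: cells stimulated with NPY at EC10 then isoproterenol at EC100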
NPY-Y2 confirm: confirmation of human NPY-Y2 receptor potentiators or agonists; shares compounds with NPY2 pot ag; cell-based NPY-Y2 potentiator/agonist assay; activation, % at 3.6 µM; actives 20% (n = 450); AID 1539; in the data active = activation above about 33%
NPY-Y1 potentiator: NPY-Y1 potentiation or agonism as NPY-Y2 counter-screen | shares compounds with NPY2 pot ag | AID 1651 | activation, % at 3.6 µM | actives 20% (n = 450) | Y1 HEK293-CNG cells, membrane potential fluorescence; in the data active = activation above about 45%;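 note: cells stimulated with submaximal NPY then isoproterenol with phosphodiesterase inhibitor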
NPY-Y1 ag 2: human NPY-Y1 agonism as NPY-Y2 potentiator counter-screen. shares compounds with NPY2 pot ag. HEK293 Y1-CNGC, membrane potential fluorescence. activation, % at 3.6 µM. actives 37% (n = 450). AID 1702;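 active = activation above the mean of DMSO-only control wells plus 3 SD, cut at about 18% in these data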;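 note: cells stimulated with 1 µM isoproterenol plus the PDE inhibitor Ro 20-1724; Y1 agonists lower the membrane potential dye signal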
CNGC inh: counter-screen for NPY-Y2 potentiators: inhibitors of CNG channel activity; HEK293-CNG parental, isoproterenol cAMP, membrane potential fluorescence; inhibition, % at 3.6 µM; shares compounds with NPY2 pot ag; actives 32% (n = 450);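 active = inhibition above the control-well mean plus 3 SD of those wells, cut at about 22% in these data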
Y2 agonist ctr: NPY-Y2 agonism, counter-screen for Y2 potentiators | actives 56% (n = 450) | shares compounds with NPY2 pot ag | activation, % at 3.6 µM | HEK293 Y2/CNGC cells, membrane potential fluorescence, agonist mode;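 active = activation above the mean of solvent-only control wells plus 3 SD, cut at about 10% in these data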;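 note: cells stimulated by isoproterenol with no NPY added so direct agonism is tested; agonism lowers probe fluorescence through less cAMP and CNG channel opening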
A number is an active result; 0 = inactive; - = no result shown. Compounds with a hit are over-represented: about 2.8% of the library has one in this group of screens.

SMILES	EP2 modulator	NPY Y1 blocker	NPY-Y2 antag	NPY2 pot ag	EP2 antag	NPY1 pot ag	NPY-Y2 confirm	NPY-Y1 potentiator	NPY-Y1 ag 2	CNGC inh	Y2 agonist ctr
O=C(Cn1nc(-c2cccc(F)c2)n(-c2ccncc2)c1=O)NC1CC1	0	-	-	-	-	-	-	-	-	-	-
Cc1cc2c(=O)n(CC(=O)N3CCn4cccc4C3C(C)C)cnc2s1 (centres undefined)	0	-	-	-	0	-	-	-	-	-	-
C=CCn1c(N2CCC(C(=O)NCc3cccc(OC)c3)CC2)nc2ccccc21	0	-	-	-	-	-	-	-	-	-	-
CC(=O)c1c(C)[nH]c(C(=O)OCCCCN2C(=O)c3ccccc3C2=O)c1C	0	0	0	39.4	0	0	0	0	0	0	22.2
COCCCNC(=O)c1c[nH]c2ccc(S(=O)(=O)N3CCc4ccccc43)cc2c1=O	0	0	-	33	0	0	0	0	0	0	13
CC(=O)c1ccc(NC(=O)C2CCCN(C(=O)c3ccc(Cl)cc3)C2)cc1 (centres undefined)	0	0	-	28.2	0	0	0	0	29.0	30.1	30.1
COCCNC(=O)C(c1cccs1)N(Cc1cccs1)C(=O)Cn1nnc2ccccc21 (centres undefined)	0	0	0	0	0	0	-	-	-	-	-
CCOc1cc(C)cc2oc(=O)cc(-c3ccccc3)c12	0	0	0	0	0	0	-	-	-	-	-
O[C@@H]1CN(Cc2ccccc2)CC[C@H]1c1ccc(F)cc1	0	-	-	-	-	-	-	-	-	-	-
S=C(Nc1ccc(Nc2ccccc2)cc1)Nc1ccccn1	0	0	-	33.1	0	0	0	0	0	0	13.6
COc1ccc(C(=O)NC(=S)Nc2cccc(NC(=O)c3ccco3)c2)cc1[N+](=O)[O-]	0	0	0	0	0	0	-	-	-	-	-
COc1ccc(NS(=O)(=O)c2ccc(OC)c(N(C)S(=O)(=O)c3ccc(Cl)cc3)c2)cc1	0	0	0	35	0	0	0	0	0	0	0
CC(=O)c1ccc(NC(=O)c2sc3nc4cc(C)ccc4cc3c2N)cc1	0	-	-	-	0	-	-	-	-	-	-
CCc1cc2cc3c(cc2n2c(=O)n(CC(=O)NC4CC4)nc12)OCO3	0	-	-	-	-	-	-	-	-	-	-
Cc1ccc(NC(=O)CSc2nnnn2C)cc1Cl	0	-	-	-	0	-	-	-	-	-	-
O=C(CC1C(=O)NCCN1C(=O)Nc1ccc(Cl)cc1)Nc1ccc(F)cc1 (centres undefined)	0	0	-	28.9	0	0	55.2	74.9	57.9	57.2	50.4
CN1CCc2nc3sc(C(=O)C45CC6CC(CC(C6)C4)C5)c(N)c3cc2C1	0	0	0	0	-	0	-	-	-	-	-
Cc1ccc(S(=O)(=O)N2CCN(CC(=O)N/N=C\c3ccc(Cl)c([N+](=O)[O-])c3)CC2)cc1	0	0	0	27	0	0	0	0	0	25	12
Cc1ccc2cc(CN(Cc3cccs3)Cc3nnnn3Cc3ccc(F)cc3)c(=O)[nH]c2c1C	0	-	-	-	0	-	-	-	-	-	-
Cc1ccc(-c2nn(-c3ccccc3)cc2C(=O)O)o1	0	0	-	0	0	0	-	-	-	-	-
OCCN(CCO)c1ccc(C(c2ccccc2Cl)c2ccc(N(CCO)CCO)cc2Cl)c(Cl)c1	0	0	0	34.2	0	0	34.7	47.5	30.9	37.4	38.6
O=C(/C=C\c1ccco1)NCC1OCCc2ccccc21 (centres undefined)	0	-	-	-	0	-	-	-	-	-	-
CN1c2ncccc2C(=O)NC12CCN(C(=O)c1cccnc1)CC2	0	-	-	-	-	-	-	-	-	-	-
C=C(C)CN1CCN(Cc2ccccc2OCc2ccccn2)CC1	0	-	-	-	0	-	-	-	-	-	-
CC(C)NC(=S)N=Nc1c(O)[nH]c2ccc([N+](=O)[O-])cc12	0	0	-	35	0	0	0	0	19	0	22
SMILES	EP2 modulator	NPY Y1 blocker	NPY-Y2 antag	NPY2 pot ag	EP2 antag	NPY1 pot ag	NPY-Y2 confirm	NPY-Y1 potentiator	NPY-Y1 ag 2	CNGC inh	Y2 agonist ctr
CCn1c(SCC(=O)Nc2cc(OC)cc(OC)c2)nnc1-c1ccncc1	0	-	-	-	0	-	-	-	-	-	-
CCc1nnc2n1N=C(c1ccc(OC)cc1)CS2	0	0	0	0	0	0	-	-	-	-	-
CCOc1ccc2nc(NC(=O)CS(=O)(=O)c3ccccc3)sc2c1	0	0	0	0	0	0	-	-	-	-	-
CCn1c(=NC(=O)CSC(C)=O)sc2cc(OC)ccc21	0	0	0	34	0	0	0	0	43	29	41
CCCOC(=O)NC(CC)COC(=O)Nc1cccc(C)c1C (centres undefined)	0	0	0	33	0	0	0	0	0	0	0
COC(=O)c1[nH]c2ccc(Br)cc2c1NC(=O)CN1CCN(C2CCCCC2)CC1	0	0	0	33	0	0	43	57	28	49	33
N#CC(C#N)=C(Nc1ccc(F)cc1)SCc1cccc(F)c1	0	0	0	37	0	0	0	0	0	0	0
O=C(c1ccc(F)cc1F)C1CCN(c2ccc([N+](=O)[O-])cn2)CC1	0	-	-	46	0	0	0	0	0	0	12
CC(C)C(c1nnnn1C1CCCCC1)N1CCc2ccccc21 (centres undefined)	0	0	0	59	0	0	0	0	0	0	0
CNc1nc(N)c(C(=O)C23CC4CC(CC(C4)C2)C3)s1	0	0	-	31.4	0	0	0	0	0	0	0
O=c1[nH][nH]c2ccccc2c1=O	0	-	-	87	0	0	0	0	0	0	0
O=S(=O)(Nc1cccc2ccccc12)c1cccc2nonc12	0	-	-	63	0	0	0	0	0	0	0
Cc1c(C(c2ccccc2O)c2c(C)n(C)n(-c3ccccc3)c2=O)c(=O)n(-c2ccccc2)n1C	0	0	-	0	0	0	-	-	-	-	-
COc1ccc(-n2nnnc2SCC(N)=O)c(OC)c1	0	-	-	-	0	-	-	-	-	-	-
Cc1ccc(NS(=O)(=O)c2cccc(C(=O)Nc3c(C)n(C)n(-c4ccccc4)c3=O)c2)cc1	0	-	-	57.8	0	0	0	0	0	0	0
